In brackets after ≈: the same amount, converted by molar mass. Activity calls are given as the source filed them. The calls are words filed in the database; no cut-off is given here.
Columns and labels:
[1] = biological target: Glutamate NMDA receptor; Grin1/Grin2a (Rattus norvegicus, UniProt P35439+Q00959); assay: Negative allosteric modulation of rat GluN1a/GluN2A receptor expressed in Xenopus laevis oocytes assessed as suppression of 100 uM glutamate and 30 uM glycine glycine induced-current by voltage clamp recording method; type: cell-based
Outline: (§1)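 Rat GluN1-1a cRNA co-injected with GluN2A, 2B, 2C or 2D cRNA into Xenopus oocytes; expression 1–3 days at 16–19 °C. Two-electrode voltage clamp. Currents evoked by 100 µM glutamate plus 30 µM glycine, alone and then with rising inhibitor concentrations. […] 4–17 oocytes from ≥2 frogs.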

[2] = biological target: T1, Glutamate NMDA receptor; Grin1/Grin2b (Rattus norvegicus) (UniProt P35439+Q00960); assay: Noncompetitive negative allosteric modulation of rat GluN1a/GluN2B receptor expressed in Xenopus laevis oocytes assessed as suppression of 1000 uM glutamate and 30 uM glycine induced-current at 5 uM by voltage clamp recording method relative to control; type: cell-based
Outline: (§2)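 Oocytes expressing GluN1 with GluN2A, 2B, 2C or 2D, two-electrode voltage clamp. Inhibition by 5 µM compound of currents evoked by 100 µM glutamate plus 30 µM glycine, compared with inhibition when glutamate was raised to 1000 µM or glycine to 300 µM. Mean ±SEM from 4–6 oocytes.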

[3] = biological target: Ionotropic glutamate receptor NMDA 1/2D (Rattus norvegicus, UniProt P35439+Q62645); assay: Negative allosteric modulation of rat GluN1a/GluN2D receptor expressed in Xenopus laevis oocytes assessed as suppression of 100 uM glutamate and 30 uM glycine induced-current by voltage clamp recording method; type: cell-based; outline: as §1
[4] = biological target: T2, Glutamate NMDA receptor; Grin1/Grin2a (Rattus norvegicus) (UniProt P35439+Q00959); assay: Negative allosteric modulation of rat GluN1a/GluN2A receptor expressed in Xenopus laevis oocytes assessed as suppression of 100 uM glutamate and 30 uM glycine induced-current at saturating compound level by voltage clamp recording method; type: cell-based; outline: as §1
[5] = biological target: T3, Ionotropic glutamate receptor NMDA 1/2D (Rattus norvegicus) (UniProt P35439+Q62645); assay: Negative allosteric modulation of rat GluN1a/GluN2D receptor expressed in Xenopus laevis oocytes assessed as suppression of 100 uM glutamate and 30 uM glycine induced-current at saturating compound level by voltage clamp recording method; type: cell-based; outline: as §1
[6] = biological target: T4, Glutamate NMDA receptor; Grin1/Grin2c (Rattus norvegicus) (UniProt P35439+Q00961); assay: Negative allosteric modulation of rat GluN1a/GluN2C receptor expressed in Xenopus laevis oocytes assessed as suppression of 100 uM glutamate and 30 uM glycine induced-current at saturating compound level by voltage clamp recording method; type: cell-based; outline: as §1
[7] = biological target: T4, Glutamate NMDA receptor; Grin1/Grin2c (Rattus norvegicus); assay: Noncompetitive negative allosteric modulation of rat GluN1a/GluN2C receptor expressed in Xenopus laevis oocytes assessed as suppression of 100 uM glutamate and 300 uM glycine induced-current at 5 uM by voltage clamp recording method relative to control; type: cell-based; outline: as §2
[8] = biological target: Glutamate NMDA receptor (Rattus norvegicus) (UniProt P35439+Q00959+Q00960+Q00961+Q62645+Q8VHN2+Q9R1M7); assay: Negative allosteric modulation of NMDA receptor in rat cerebellar granule cells assessed as suppression of 100 uM glutamate and 30 uM glycine induced-current at 30 uM cotreated with 100 uM NMDA and 50 uM glycine by patch clamp recording method
Outline: (§3)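 Primary cerebellar granule cell cultures from P6–8 rats, whole-cell patch clamp at a holding potential of −70 mV. NMDA receptor currents evoked by 100 µM NMDA plus 30 µM glycine (50 µM glycine in the example trace), with the inhibitor co-applied at various concentrations. Steady-state inhibition averaged over n = 5 cells and fitted with the Hill equation.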

[9] = biological target: T2, Glutamate NMDA receptor; Grin1/Grin2a (Rattus norvegicus); assay: Noncompetitive negative allosteric modulation of rat GluN1a/GluN2A receptor expressed in Xenopus laevis oocytes assessed as suppression of 1000 uM glutamate and 30 uM glycine induced-current at 5 uM by voltage clamp recording method relative to control; type: cell-based; outline: as §2
[10] = biological target: T3, Ionotropic glutamate receptor NMDA 1/2D (Rattus norvegicus); assay: Noncompetitive negative allosteric modulation of rat GluN1a/GluN2D receptor expressed in Xenopus laevis oocytes assessed as suppression of 1000 uM glutamate and 30 uM glycine induced-current at 5 uM by voltage clamp recording method relative to control; type: cell-based; outline: as §2
[11] = biological target: T4, Glutamate NMDA receptor; Grin1/Grin2c (Rattus norvegicus); assay: Noncompetitive negative allosteric modulation of rat GluN1a/GluN2C receptor expressed in Xenopus laevis oocytes assessed as suppression of 1000 uM glutamate and 30 uM glycine induced-current at 5 uM by voltage clamp recording method relative to control; type: cell-based; outline: as §2
Glutamate NMDA receptor = assay: Negative allosteric modulation of NMDA receptor in rat cerebellar granule cells assessed as suppression of 100 uM glutamate and 30 uM glycine induced-current cotreated with 100 uM NMDA and 50 uM glycine by patch clamp recording method; outline: as §3
[12] = biological target: T4, Glutamate NMDA receptor; Grin1/Grin2c (Rattus norvegicus); assay: Voltage-independent negative allosteric modulation of rat GluN1a/GluN2C receptor expressed in Xenopus laevis oocytes assessed as mean reverse potential of 100 uM glutamate and 30 uM glycine induced-current at -60 to +60 mV at 3 uM by voltage clamp recording method in absence of Mg2+ (Rvb=-13+/-0.6 mV); type: cell-based
Outline: (§4)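 GluN1/GluN2C receptors in Xenopus oocytes, two-electrode voltage clamp in Mg2+-free solution. Currents evoked by maximally effective glutamate plus glycine, without and with 3 µM inhibitor, recorded at membrane potentials from −60 to +60 mV. Reversal potential taken from the current–voltage relationship (3rd-order polynomial fit). n = 5 oocytes, mean ±SEM.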

[13] = biological target: Glutamate NMDA receptor; Grin1/Grin2b (Rattus norvegicus, UniProt P35439+Q00960); assay: Negative allosteric modulation of rat GluN1a/GluN2B receptor expressed in Xenopus laevis oocytes assessed as suppression of 100 uM glutamate and 30 uM glycine induced-current by voltage clamp recording method; type: cell-based; outline: as §1
Primary neuron = assay: Neuroprotective activity in rat primary hippocampal neurons assessed as 100 uM NMDA and 30 uM glycine induced LDH release in media at 30 uM after 20 to 24 hrs by spectrophotometric analysis; type: functional, cell-based
Outline: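 Primary rat hippocampal neurons kept 7–10 days in vitro at 37 °C. Challenged for 1 h with Mg2+-free medium containing 100 µM NMDA plus 30 µM glycine, with or without […], then returned to normal medium. LDH activity in the supernatant read spectrophotometrically 20–24 h later and expressed relative to vehicle-treated cells. Triplicates from 6 independent experiments.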

[14] = biological target: Glutamate NMDA receptor; Grin1/Grin2c (Rattus norvegicus, UniProt P35439+Q00961); assay: Negative allosteric modulation of rat GluN1a/GluN2C receptor expressed in Xenopus laevis oocytes assessed as suppression of 100 uM glutamate and 30 uM glycine induced-current by voltage clamp recording method; type: cell-based; outline: as §1
[15] = biological target: T1, Glutamate NMDA receptor; Grin1/Grin2b (Rattus norvegicus); assay: Noncompetitive negative allosteric modulation of rat GluN1a/GluN2B receptor expressed in Xenopus laevis oocytes assessed as suppression of 100 uM glutamate and 300 uM glycine induced-current at 5 uM by voltage clamp recording method relative to control; type: cell-based; outline: as §2
[16] = biological target: T1, Glutamate NMDA receptor; Grin1/Grin2b (Rattus norvegicus); assay: Negative allosteric modulation of rat GluN1a/GluN2B receptor expressed in Xenopus laevis oocytes assessed as suppression of 100 uM glutamate and 30 uM glycine induced-current at saturating compound level by voltage clamp recording method; type: cell-based; outline: as §1
[17] = Solubility of compound in TEVC electrophysiological solution at 3.25 to 100 uM by nephelometric method; type: physicochemical
Outline: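 Nephelometry measuring forward light scattering of each compound at 3.25–100 µM in TEVC recording solution. Maximum solubility taken as the intersection point of a linear segmental regression. Mean of n = 2 in quadruplicate.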

[18] = biological target: T4, Glutamate NMDA receptor; Grin1/Grin2c (Rattus norvegicus); assay: Negative allosteric modulation of rat GluN1a/GluN2C receptor expressed in Xenopus laevis oocytes assessed as suppression of 100 uM glutamate and 30 uM glycine induced-current at -60 to +60 mV at 3 uM by voltage clamp recording method in absence of Mg2+; type: cell-based; outline: as §4
[19] = biological target: T2, Glutamate NMDA receptor; Grin1/Grin2a (Rattus norvegicus); assay: Noncompetitive negative allosteric modulation of rat GluN1a/GluN2A receptor expressed in Xenopus laevis oocytes assessed as suppression of 100 uM glutamate and 300 uM glycine induced-current at 5 uM by voltage clamp recording method relative to control; type: cell-based; outline: as §2
[20] = biological target: T3, Ionotropic glutamate receptor NMDA 1/2D (Rattus norvegicus); assay: Noncompetitive negative allosteric modulation of rat GluN1a/GluN2D receptor expressed in Xenopus laevis oocytes assessed as suppression of 100 uM glutamate and 300 uM glycine induced-current at 5 uM by voltage clamp recording method relative to control; type: cell-based; outline: as §2

- IC50 [1]: 900 nM
- inhibition [2]: Active
- IC50 [3]: 400 nM
- inhibition [4]: 88%
- inhibition [5]: 76%
- inhibition [6]: 80%
- inhibition [7]: Active
- inhibition [8]: Active
- inhibition [9]: Active
- inhibition [10]: Active
- inhibition [11]: Active
- IC50 (Glutamate NMDA receptor): 3400 nM
- Activity [12]: -11.9 mV
- IC50 [13]: 2200 nM
- IC50 [14]: 700 nM
- inhibition [15]: Active
- inhibition [16]: 70%
- solubility kinetic [17]: 43 µM (≈ 17 µg/mL)
- inhibition [18]: Active
- inhibition [19]: Active
- inhibition [20]: Active
Structure (SMILES): CCOC(=O)c1c(NC(=O)CC2SC(N)=NC2=O)sc2c1CCC(C)C2 (racemic)
- Activity (Primary neuron): Active
